Test results: ChEMBL document CHEMBL3400013, “Synthesis and biological activity evaluation of hydrazone derivatives based on a Tröger's base skeleton” (Bioorg Med Chem, 2015)
Activity calls are given as the source filed them. The calls are words filed in the database; no cut-off is given here.

Tested on: CCRF-CEM
Experiment: Cytostatic activity against human CCRF-CEM cells after 72 hrs by MTT assay
Assay type: functional, cell-based
In short: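 Cells were seeded at 25,000–30,000 per well and pre-incubated for 24 h at 37°C in 5% CO2. Four-fold compound dilutions were added in duplicate and incubated for 72 h. MTT was added for 1–4 h, and formazan was dissolved in 10% aq SDS (pH 5.5) overnight at 37°C. OD was read at 540 nm. IC50 came from dose-response curves, mean ± SD of eight independent experiments.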

Question: For `COc1ccc(O)c(/C=N/NC(=O)c2ccc3c4c(ccc3c2)N2Cc3c(ccc5cc(C(=O)N/N=C/c6cc(OC)ccc6O)ccc35)N(C4)C2)c1`, which IC50 is on record?
Answer: The IC50 was 0.18 µM.

Tested on: not listed separately
Experiment: Metal chelating activity of the compound assessed as formation of Co2+ complex by UV-vis spectrometry
Assay type: physicochemical

Question: Which Activity does the source give for `COc1ccc(O)c(/C=N/NC(=O)c2ccc3c4c(ccc3c2)N2Cc3c(ccc5cc(C(=O)N/N=C/c6cc(OC)ccc6O)ccc35)N(C4)C2)c1` here?
Answer: The Activity was “Active”.

Tested on: Nucleic Acid
Experiment: Binding affinity to DNA (unknown origin) assessed as DNA intercalation by UV-visible spectrophotometry in presence of Fe3+
Assay type: nucleic-acid assay

Question: With `COc1ccc(O)c(/C=N/NC(=O)c2ccc3c4c(ccc3c2)N2Cc3c(ccc5cc(C(=O)N/N=C/c6cc(OC)ccc6O)ccc35)N(C4)C2)c1` as the compound, how does the Activity read?
Answer: The Activity was “Active”.

Tested on: not listed separately
Experiment: Metal chelating activity of the compound assessed as formation of Fe2+ complex by UV-vis spectrometry
Assay type: physicochemical

Question: With `COc1ccc(O)c(/C=N/NC(=O)c2ccc3c4c(ccc3c2)N2Cc3c(ccc5cc(C(=O)N/N=C/c6cc(OC)ccc6O)ccc35)N(C4)C2)c1` as the compound, how does the Activity read?
Answer: Its Activity is “Not Active”.

Tested on: not listed separately
Experiment: Metal chelating activity of the compound assessed as formation of Ca2+ complex by UV-vis spectrometry
Assay type: physicochemical

Question: Which Activity does the source give for `COc1ccc(O)c(/C=N/NC(=O)c2ccc3c4c(ccc3c2)N2Cc3c(ccc5cc(C(=O)N/N=C/c6cc(OC)ccc6O)ccc35)N(C4)C2)c1` here?
Answer: The Activity was “Not Active”.

Tested on: not listed separately
Experiment: Metal chelating activity of the compound assessed as formation of Cu2+ complex by UV-vis spectrometry
Assay type: physicochemical

Question: Which Activity does the source give for `COc1ccc(O)c(/C=N/NC(=O)c2ccc3c4c(ccc3c2)N2Cc3c(ccc5cc(C(=O)N/N=C/c6cc(OC)ccc6O)ccc35)N(C4)C2)c1` here?
Answer: Its Activity is “Active”.

Tested on: BJ
Experiment: Selectivity index, ratio of IC50 for human BJ cells to IC50 for human p53-/- HCT116 cells
Assay type: functional

Question: Which “Ratio IC50” value does the source give for `COc1ccc(O)c(/C=N/NC(=O)c2ccc3c4c(ccc3c2)N2Cc3c(ccc5cc(C(=O)N/N=C/c6cc(OC)ccc6O)ccc35)N(C4)C2)c1` here?
Answer: The value was 495.

Tested on: Candida tropicalis
Experiment: Antifungal activity against Candida tropicalis up to 200 uM after 24 to 48 hrs by broth microdilution method
Assay type: functional, organism-based

Question: For `COc1ccc(O)c(/C=N/NC(=O)c2ccc3c4c(ccc3c2)N2Cc3c(ccc5cc(C(=O)N/N=C/c6cc(OC)ccc6O)ccc35)N(C4)C2)c1`, which Activity is on record?
Answer: Its Activity is “inactive”.

Tested on: CCRF-CEM
Experiment: Cell cycle arrest in human CCRF-CEM cells assessed as accumulation at S phase at IC50 after 24 hrs by propidium iodide staining-based flow cytometry
Assay type: functional
In short: (§1)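 Cells were then fixed in 70% ethanol, washed in hypotonic citrate buffer, treated with RNase (50 µg/mL) and stained with propidium iodide. Flow cytometry used a 488 nm laser. Apoptosis was scored as the percentage of particles with propidium content below G0/G1.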

Question: For `COc1ccc(O)c(/C=N/NC(=O)c2ccc3c4c(ccc3c2)N2Cc3c(ccc5cc(C(=O)N/N=C/c6cc(OC)ccc6O)ccc35)N(C4)C2)c1`, which Activity is on record?
Answer: Its Activity is 54.03%.

Tested on: not listed separately
Experiment: Metal chelating activity of the compound assessed as formation of Cr3+ complex by UV-vis spectrometry
Assay type: physicochemical

Question: Which Activity does the source give for `COc1ccc(O)c(/C=N/NC(=O)c2ccc3c4c(ccc3c2)N2Cc3c(ccc5cc(C(=O)N/N=C/c6cc(OC)ccc6O)ccc35)N(C4)C2)c1` here?
Answer: The Activity was “Not Active”.

Tested on: Pseudomonas aeruginosa
Experiment: Antimicrobial activity against multidrug-resistant Pseudomonas aeruginosa A/16575 up to 200 uM after 24 to 48 hrs by broth microdilution method
Assay type: functional, organism-based

Question: With `COc1ccc(O)c(/C=N/NC(=O)c2ccc3c4c(ccc3c2)N2Cc3c(ccc5cc(C(=O)N/N=C/c6cc(OC)ccc6O)ccc35)N(C4)C2)c1` as the compound, how does the Activity read?
Answer: Its Activity is “inactive”.

Tested on: Enterococcus faecalis
Experiment: Antimicrobial activity against Enterococcus faecalis CCM 4224 up to 200 uM after 24 to 48 hrs by broth microdilution method
Assay type: functional, organism-based

Question: For `COc1ccc(O)c(/C=N/NC(=O)c2ccc3c4c(ccc3c2)N2Cc3c(ccc5cc(C(=O)N/N=C/c6cc(OC)ccc6O)ccc35)N(C4)C2)c1`, which Activity is on record?
Answer: Its Activity is “inactive”.

Tested on: HCT-116
Experiment: Selectivity index, ratio of IC50 for human MRC5 cells to IC50 for human HCT116 cells
Assay type: functional

Question: For `COc1ccc(O)c(/C=N/NC(=O)c2ccc3c4c(ccc3c2)N2Cc3c(ccc5cc(C(=O)N/N=C/c6cc(OC)ccc6O)ccc35)N(C4)C2)c1`, which “Ratio IC50” value is on record?
Answer: Its value is 622.3.

Tested on: CCRF-CEM
Experiment: Induction of apoptosis in human CCRF-CEM cells assessed as inhibition of RNA synthesis at IC50 after 24 hrs by propidium iodide/BrU staining by flow cytometry
Assay type: functional
Set-up: scale not given: the % may be the effect or the level left

Question: Which Activity does the source give for `COc1ccc(O)c(/C=N/NC(=O)c2ccc3c4c(ccc3c2)N2Cc3c(ccc5cc(C(=O)N/N=C/c6cc(OC)ccc6O)ccc35)N(C4)C2)c1` here?
Answer: The Activity was 63.95%.

Tested on: Nucleic Acid
Experiment: Binding affinity to DNA (unknown origin) assessed as DNA intercalation by UV-visible spectrophotometry in presence of Ni2+
Assay type: nucleic-acid assay

Question: With `COc1ccc(O)c(/C=N/NC(=O)c2ccc3c4c(ccc3c2)N2Cc3c(ccc5cc(C(=O)N/N=C/c6cc(OC)ccc6O)ccc35)N(C4)C2)c1` as the compound, how does the Activity read?
Answer: Its Activity is “Active”.

Tested on: Nucleic Acid
Experiment: Binding affinity to DNA (unknown origin) assessed as DNA intercalation by UV-visible spectrophotometry in presence of Cu2+
Assay type: nucleic-acid assay

Question: Which Activity does the source give for `COc1ccc(O)c(/C=N/NC(=O)c2ccc3c4c(ccc3c2)N2Cc3c(ccc5cc(C(=O)N/N=C/c6cc(OC)ccc6O)ccc35)N(C4)C2)c1` here?
Answer: Its Activity is “Active”.

Tested on: A549
Experiment: Selectivity index, ratio of IC50 for human BJ cells to IC50 for human A549 cells
Assay type: functional

Question: With `COc1ccc(O)c(/C=N/NC(=O)c2ccc3c4c(ccc3c2)N2Cc3c(ccc5cc(C(=O)N/N=C/c6cc(OC)ccc6O)ccc35)N(C4)C2)c1` as the compound, how does the “Ratio IC50” value read?
Answer: Its value is 123.2.

Tested on: Candida parapsilosis
Experiment: Antifungal activity against Candida parapsilosis up to 200 uM after 24 to 48 hrs by broth microdilution method
Assay type: functional, organism-based

Question: For `COc1ccc(O)c(/C=N/NC(=O)c2ccc3c4c(ccc3c2)N2Cc3c(ccc5cc(C(=O)N/N=C/c6cc(OC)ccc6O)ccc35)N(C4)C2)c1`, which Activity is on record?
Answer: Its Activity is “inactive”.

Tested on: Staphylococcus haemolyticus
Experiment: Antimicrobial activity against methicillin-resistant Staphylococcus haemolyticus A1/16568 up to 200 uM after 24 to 48 hrs by broth microdilution method
Assay type: functional, organism-based

Question: With `COc1ccc(O)c(/C=N/NC(=O)c2ccc3c4c(ccc3c2)N2Cc3c(ccc5cc(C(=O)N/N=C/c6cc(OC)ccc6O)ccc35)N(C4)C2)c1` as the compound, how does the Activity read?
Answer: The Activity was “inactive”.

Tested on: not listed separately
Experiment: Metal chelating activity of the compound assessed as formation of Mg2+ complex by UV-vis spectrometry
Assay type: physicochemical

Question: Which Activity does the source give for `COc1ccc(O)c(/C=N/NC(=O)c2ccc3c4c(ccc3c2)N2Cc3c(ccc5cc(C(=O)N/N=C/c6cc(OC)ccc6O)ccc35)N(C4)C2)c1` here?
Answer: The Activity was “Not Active”.

Tested on: Pseudomonas aeruginosa
Experiment: Antimicrobial activity against Pseudomonas aeruginosa CCM 395 up to 200 uM after 24 to 48 hrs by broth microdilution method
Assay type: functional, organism-based

Question: Which Activity does the source give for `COc1ccc(O)c(/C=N/NC(=O)c2ccc3c4c(ccc3c2)N2Cc3c(ccc5cc(C(=O)N/N=C/c6cc(OC)ccc6O)ccc35)N(C4)C2)c1` here?
Answer: Its Activity is “inactive”.

Tested on: CCRF-CEM
Experiment: Induction of apoptosis in human CCRF-CEM cells assessed as apoptotic cells at IC50 after 24 hrs by propidium iodide staining-based flow cytometry
Assay type: functional
In short: as §1

Question: Which Activity does the source give for `COc1ccc(O)c(/C=N/NC(=O)c2ccc3c4c(ccc3c2)N2Cc3c(ccc5cc(C(=O)N/N=C/c6cc(OC)ccc6O)ccc35)N(C4)C2)c1` here?
Answer: The Activity was 12.97%.
